# Screening results (PubChem BioAssay)
# Sampled rows, rich in hits. Any-hit rate of the full collection: about 3.7%.
# CHOP UPR activ: apoptotic UPR (CHOP) activation. CHO-CHOP luciferase reporter, luminescence; percent of tunicamycin response over DMSO baseline. activation, % at 10 µM. hit rate 0.34% among 330,000. AID 449763;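 active means at 10 µM dose, activation of 40% or more, normalized to positive control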;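 further: 100% = tunicamycin at 10 µg/mL and 0% = DMSO alone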
#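 Evaluation: % reporter activation, DMSO baseline versus tunicamycin full activation; System: CHO-CHOP luciferase reporter cell line; Input: 500 cells/well; Incubation: 6 h compound treatment, 37 °C; Measured by: Steady-Glo luciferase luminescence; Dosing: one dose, 10 µM in 0.5% DMSO; Buffer or medium: F12 medium, 10% FBS; Benchmarks: positive tunicamycin 10 µg/mL, negative DMSO alone.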
# Mdm2 MdmX PPI: human Mdm2/MdmX binding inhibition | hit rate 3% among 330,000 | inhibition, % at 8 µM | SaOS-2 split-luciferase Mdm2/MdmX complementation, luminescence | O15151+Q00987;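 active means inhibition of at least 50% at 8 µM in the primary screen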
# MDM2 E3 inh: inhibitors of human Mdm2 E3 ubiquitin ligase; Q00987; cell-based MDM2 ubiquitination luciferase reporter, 2 h; 0 = plate control, 100 = twice control, blank-subtracted; signal enhancement, % at 5 µM; hit rate 0.11% among 210,000; AID 1230;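 active means signal enhancement of 30% or more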;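 further: luminescence tracks abundance of the self-degrading MDM2-luciferase fusion protein; higher signal means inhibition of MDM2 E3 ligase activity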
#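 Assay system: stable mammalian line carrying autodegrading MDM2–luciferase fusion reporter; Input: 2000 cells in each well; Compound dosing: single-point 5 µM; Schedule: 2 h compound exposure at 37 °C; Signal: SteadyLite luciferase luminescence after 15 min room-temperature reagent incubation; Evaluation: % luminescence enhancement versus blank-corrected plate control mean; Benchmarks: plate controls and plate blanks.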
# UPR XBP1 act: activators of adaptive arm of unfolded protein response (XBP1); hit rate 0.33% among 330,000; activation, % at 20 µM; AID 463104; CHO-XBP1 luciferase reporter, IRE1-XBP1 UPR activation, luminescence; percent of tunicamycin response, DMSO as zero;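 active means versus positive control, 20 µM dose yields 30% or more activation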;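 further: 100% = tunicamycin at 10 µg/mL and 0% = DMSO only wells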
#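 Material: CHO-XBP1 cells stably carrying IRE1-XBP1-driven luciferase reporter / Amount: 1000 cells per well / Compound: 20 µM, 1% DMSO / Times: 6 h treatment, 37 °C / Detection: luciferase luminescence / Measure: % activation of reporter signal versus tunicamycin and DMSO controls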
# Beta2AR agonist: human beta-2 adrenergic receptor agonism by FAP. Am2.2-beta2AR cells, FAP receptor internalization, flow cytometry. response, % (concentration not given with the values). hit rate 0.43% among 340,000. AID 504454;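 active means response above a set limit, near 3 SD of response in nonfluorescent compounds, cut at about 42% in these data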
# Target sequence (P07550 whole entry, looked up): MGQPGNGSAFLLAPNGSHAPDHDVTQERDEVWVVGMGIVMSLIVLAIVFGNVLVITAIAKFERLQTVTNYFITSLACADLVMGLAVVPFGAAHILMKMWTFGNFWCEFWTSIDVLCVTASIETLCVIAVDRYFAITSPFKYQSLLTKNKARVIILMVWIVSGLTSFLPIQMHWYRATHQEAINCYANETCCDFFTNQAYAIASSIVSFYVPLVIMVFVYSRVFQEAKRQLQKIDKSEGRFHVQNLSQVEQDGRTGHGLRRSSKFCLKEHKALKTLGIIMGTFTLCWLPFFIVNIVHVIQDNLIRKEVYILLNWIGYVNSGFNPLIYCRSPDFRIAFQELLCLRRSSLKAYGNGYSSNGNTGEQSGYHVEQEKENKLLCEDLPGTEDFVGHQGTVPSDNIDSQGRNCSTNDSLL
# Dynein cargo inh: dynein cargo transport inhibition; 3617.4 mouse cells, GR-EGFP nuclear translocation imaging; test concentration mostly 20 µM; stimulated with dexamethasone, 1 µM; stronger effect = lower value; z-score, hits read low; hit rate 0.47% among 220,000; AID 1381;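 active means plate z-score of nuclear minus cytoplasmic receptor signal below a set negative limit, without overly bright fluorescence or cell loss, cut at about -3.5 in these data, passing the limit was not always enough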;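 further: z-score of nuclear minus cytoplasmic ring GR-EGFP intensity difference per well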
#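 Also added – dexamethasone, 1.0 µM final · Buffer or medium – tet-free, stripped-serum medium · Schedule – induction 48 h, compound 1 h, agonist 30 min · Detection – formaldehyde fixation, Hoechst nuclear stain, 10x automated fluorescence imaging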
# Mdm2-MdmX conf: confirmation of human Mdm2/MdmX interaction inhibitors; shares compounds with Mdm2 MdmX PPI; Mdm2-MdmX binding, luminescent assay; inhibition, % at 8 µM; hit rate 55% among 10,000; in the data active means inhibition above about 40%
# FLuc counter: full-length luciferase inhibition in Mdm2/MdmX counter-screen; AID 504607; inhibition, % at 8 µM; hit rate 77% among 6,200; shares compounds with Mdm2 MdmX PPI; SaOS-2 full-length luciferase counterscreen, luminescence;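 active means mean inhibition at 8 µM reaching about 37%, which flags the compound as non-specific, limit read from the data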;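 further: p53-null SaOS-2 cells with luciferase driven by a doxycycline-inducible promoter; compound on cells about two nights before reading with doxycycline added after day one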
# Active calls of the source: *; nt = not tested or not shown.
SMILES,CHOP UPR activ,Mdm2 MdmX PPI,MDM2 E3 inh,UPR XBP1 act,Beta2AR agonist,Dynein cargo inh,Mdm2-MdmX conf,FLuc counter
Cc1ccc(C2=NN(C(=O)CSc3nccn3C)C(c3ccco3)C2)cc1 (stereo unspecified),0.5,65.0*,nt,-7.6,-18.8,nt,57.2*,67.5*
CCc1cc(C)cc(OCCNC(=O)c2cncc(Br)c2)c1,-1.1,58.5*,-12.0,-3.3,5.3,2.36,29.2,nt
CCOC(=O)C1=C(C)N=c2s/c(=C\c3ccc(O)c([N+](=O)[O-])c3)c(=O)n2C1c1ccccc1OC (stereo unspecified),2.0,13.0,nt,-1.5,6.9,nt,nt,nt
C=CCn1c(COc2ccccc2)nnc1SC(C)C(=O)N/N=C/c1cc(Cl)ccc1O (stereo unspecified),-4.0,64.6*,4.6,-2.9,0.3,1.6,60.0*,30.6
COC(=O)C1=C(C(=O)OC)[C@@H]2N(C)c3ccc(OC)cc3[C@@]23C[C@@H](C(=O)OC)N(C(=O)c2ccc(Br)cc2)C3=N1,13.7,68.6*,8.9,10.8,9.3,1.04,-1.1,nt
COc1ccc2nc(SCC(=O)N3CC(=O)Nc4ccccc43)c(C#N)cc2c1,-0.1,64.6*,-4.3,-2.6,12.1,0.923,67.7*,46.4*
Cc1ccc(NC(=O)c2ccccc2OCc2ccc([N+](=O)[O-])cc2)nc1,-1.5,75.8*,nt,-0.3,1.1,-0.113,59.7*,92.2*
Cc1cc(NCc2ccccn2)n2nc(C)c(-c3ccccc3)c2n1,15.5,31.3,-6.6,5.0,-10.7,0.285,nt,nt
O=C(Nc1ccc(N2CCN(Cc3ccccc3F)CC2)cc1)c1ccccc1[N+](=O)[O-],-1.1,23.3,5.2,3.0,1.8,-0.377,nt,nt
Cc1ncc2c(n1)NC(=O)NC2,nt,nt,nt,nt,0.1,nt,nt,nt
O=C(CN1C(=O)c2ccc([N+](=O)[O-])cc2C1=O)NCc1ccc(C(=O)O)cc1,-0.2,-0.4,nt,-2.6,1.0,nt,nt,nt
Cc1ccc(C(=O)O/N=C(\N)c2ccccn2)cc1,-9.0,90.6*,nt,-16.4,-3.0,nt,89.3*,34.0
CCC(=Cc1ccc(CC)cn1)CC,1.0,8.5,-8.8,-5.2,6.9,-0.0308,nt,nt
Cc1c(C=O)c(=O)n(-c2ccccc2)n1-c1ccccc1,0.2,9.3,nt,0.4,2.0,0.618,nt,nt
COC(=O)c1ccc2c(=O)[nH]c(CSc3nc(C)cs3)nc2c1,3.9,-18.3,-14.5,2.5,1.6,-0.78,nt,nt
Cc1cc(C)nc(N2CCCC(C(=O)NNC(=O)c3ccncc3)C2)n1 (stereo unspecified),0.4,-0.6,nt,-0.5,-3.7,0.585,nt,nt
CN(C)c1ccc2c(c1)Sc1cc(N(C)C)ccc1N2C(=O)c1ccccc1,0.6,-0.8,-3.8,-3.4,9.0,0.0941,nt,nt
Cc1ccc(OCC(=O)N/N=C\c2c(C)[nH]n(-c3ccccc3)c2=O)c([N+](=O)[O-])c1,0.0,52.4*,-1.2,0.9,0.8,-0.941,27.1,nt
O=C(COc1ccc(C(=O)Nc2ccc(Cl)cc2)cc1)NCc1ccccc1,-0.1,61.7*,nt,-0.7,-0.6,-0.0308,23.8,nt
CC(C)(C)OC(=O)NCc1ccc(NC(=O)c2nc[nH]c2C(=O)NCCCNC(=O)c2[nH]cnc2C(=O)Nc2ccc(CNC(=O)OC(C)(C)C)cc2)cc1,3.4,85.6*,nt,-0.6,3.9,nt,20.3,nt
CCCCN(CC)CCNC(=O)c1cc2c(=O)n(CC)c3ccccc3c2s1,1.3,73.4*,nt,-0.1,9.0,nt,52.3*,66.1*
COc1ccc2ncccc2c1Cc1c(OC)ccc2ncccc12,nt,nt,nt,nt,6.0,nt,nt,nt
